ChEMBL document CHEMBL1250451, “Mechanistic insights into a Ca2+-dependent family of alpha-mannosidases in a human gut symbiont” (Nat Chem Biol, 2010)

Columns and labels:
Format in all cases: protein assay
[1] = substrate: O=[N+]([O-])c1ccc(O[C@H]2O[C@H](CO)[C@@H](O)[C@H](O)[C@@H]2O)cc1; experiment: (§1) Ratio of Kcat to Km for Bacteroides thetaiotaomicron GH92 alpha-mannosidase GH92 alpha-mannosidase 3530 assessed as mannose release after 16 hrs by HPLC
[2] = substrate: OC[C@H]1O[C@H](O[C@H]2[C@H](O)[C@H](O)[C@@H](O)O[C@@H]2CO)[C@@H](O)[C@@H](O)[C@@H]1O; experiment: as §1
[3] = substrate: O=[N+]([O-])c1ccc(O[C@H]2O[C@H](CO)[C@@H](O)[C@H](O)[C@@H]2O)cc1; experiment: (§2) Activity of Bacteroides thetaiotaomicron GH92 alpha-mannosidase GH92 alpha-mannosidase 3530 assessed as mannose release after 16 hrs by HPLC
[4] = substrate: OC[C@H]1O[C@H](O[C@H]2[C@H](O)[C@H](O)[C@@H](O)O[C@@H]2CO)[C@@H](O)[C@@H](O)[C@@H]1O; experiment: as §2
[5] = substrate: OC[C@H]1O[C@H](O[C@H]2[C@@H](O)[C@H](O)[C@@H](CO)O[C@@H]2O)[C@@H](O)[C@@H](O)[C@@H]1O; experiment: Activity of Bacteroides thetaiotaomicron GH92 alpha-mannosidase GH92 alpha-mannosidase 4092 assessed as mannose release after 16 hrs by HPLC
Method in brief: (§3)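 Yeast mannan or ovalbumin (mostly high-mannose N-glycans) at 1 mg ml−1 was incubated with recombinant IMAC-purified enzyme from E. coli. The methods give enzyme at 2 μM and the table footnote gives 1 μM. Buffer was 100 mM sodium HEPES pH 7.0 with 1 mg ml−1 BSA and 2 mM CaCl2. Aliquots were taken at 1 and 16 h and boiled 10 min. Mannose was measured by HPLC and scored by signal: >500 nC +++, 200–500 ++, <200 +.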

[6] = substrate: O=[N+]([O-])c1ccc(O[C@H]2O[C@H](CO)[C@@H](O)[C@H](O)[C@@H]2O)cc1; experiment: (§4) Ratio of Kcat to Km for Bacteroides thetaiotaomicron GH92 alpha-mannosidase GH92 alpha-mannosidase 4092 assessed as mannose release after 16 hrs by HPLC
[7] = substrate: OC[C@H]1O[C@H](O[C@H]2[C@@H](O)[C@H](O)[C@@H](CO)O[C@@H]2O)[C@@H](O)[C@@H](O)[C@@H]1O; experiment: as §4
[8] = substrate: O=[N+]([O-])c1ccc(O[C@H]2O[C@H](CO)[C@@H](O)[C@H](O)[C@@H]2O)cc1; experiment: (§5) Activity of Bacteroides thetaiotaomicron GH92 alpha-mannosidase GH92 alpha-mannosidase 4073 assessed as mannose release after 16 hrs by HPLC; method in brief: as §3
[9] = substrate: OC[C@H]1O[C@H](O[C@H]2[C@H](O)[C@H](O)[C@@H](O)O[C@@H]2CO)[C@@H](O)[C@@H](O)[C@@H]1O; experiment: as §5; method in brief: as §3
[10] = substrate: O=[N+]([O-])c1ccc(O[C@H]2O[C@H](CO)[C@@H](O)[C@H](O)[C@@H]2O)cc1; experiment: Ratio of Kcat to Km for Bacteroides thetaiotaomicron GH92 alpha-mannosidase GH92 alpha-mannosidase 4073 assessed as mannose release after 16 hrs by HPLC

B1: Alpha-1,2-mannosidase (BT_3530) (Bacteroides thetaiotaomicron), Q8A1X8 (protein)
chain: MTPSVAQNTKYVNLFIGTSGDNGQVAPGAAAPFGMVCVCPDNDPRSHAGYDYAVTKVSGISVNRLSGVGCSGGGGNLRIRPVAPSQELHIKKSREKATPGYYSTAFTNGIKTELTATNAMAVERYKFPRSLSAALWIDFASTFEDVATCHYKRISETCIEGYVQAKNVCGHGCYKLYFSLNTSQPFQLEEQKETTACLTFGKKVRSVEVRIGLSALSSELASWECARWEKMDFEDVKSRTADQWEKQLSAIDVKGGKKDDRVIFYTSLYRTYLSPADVSSPDGAYLGTDGKVYISEDFRYYSNWSLWDTFRTKFPLLVLTEPAKMRDMATSLIHLYATGKKDWSTGFESTPTVRTEHAVILLLDAYRKGITNLDFRKGYAGMKQEMERLPMRSPDQKMESAYDLWAMAKIAEIIGEKADSEQYRQRSVSLFEETWKKEFMNVTPAFEVMKNNGLYQGTRWQYRWAAPQYIDKMIEWVGQDSLRLQLTYFFDHHLYNQGNEPDIHVPYLFNRLGAPEKTQQIVRSLMTEPMIHKYGGNSEFKTPYLGKAFKNAPEGYSPEMDEDDGTMSAWYVFGAMGFYPLLVGDEYYDLTSPLFDRVLLRLTNGNVLTIQTEGRKKKDAPIKSIHFNGKKIADYRISHNELIKGGELIYNYK
With B1 the kcat/Km [1] was “Not Active”, the kcat/Km [2] was 1.58 M⁻¹ s⁻¹ and the Km [3] was “Not Active”. For the same protein, the kcat [3] was “Not Active”, the Km [4] was 610 µM and the kcat [4] was 0.001 s⁻¹.

B2: Alpha-1,2-mannosidase (BT_4092) (Bacteroides thetaiotaomicron), Q8A0C9 (protein)
chain: MKKLVYLIIFFLYSTVMNAQLKDLVQYVNTLQGTDSNFGLSYGNTYPTTGMPYGMHMWSAQTGKNGDGFKYMYAVDKIRAFSQSHQCSPWVSDYAVYSFMPMVGELVVNQDARATKFSHDNEIAKPHYYKVTFDNGITTEMAPTTRGVHLRFSYPTTGDAYLVLDGYTDMSEIKIDPAKRQISGWVNNQRFVNDSKSFRNYFVVQFDKPFEDYGVWENQKDEVFPQKLDGAGKGYGAFIKFKKGSKVQAKAASSYISAEQALITLNKELGKDKNLEVTKARGQKTWNEVLNRIVVEGCTDEQMKTFYSCLFRANLFSRKFYERKENGEPYYYSPYNGKIYDGYMYTDNGFWDTFRSQFPLTNILHPTMQGRYMNALLAAQEQCGWLPSWSSPGETGGMLGNHSISLLADAWAKGIRDFDPEKALKAYAHEAMNKGPWGGANGRGFWKEYFQLGYVPYPESMGSSAQTMEYAYDDFCGYQLAKMVGNKHYQEVFARQMYNYKNVFDKSIGFMRGKGVDGKWQEPFDPLEWGGPFCEGNAWHYTWSVFHDVQGLIDLFGSDEKFTTKIDSVFTIPNIIKPGTYGGVIHEMKEMELANMGQYAHGNQPIQHMPYLYCYAGQPWKTQYWVRQIVERLYNSTEKGYPGDEDQGGMSSWYILSSLGIYAVCPGTDEYVIGSPLFKKATITMENGNKFVIEAPENSKENLYIQSATLNGRLLDKNYIHYDDIAEGGVLKFEMGSQPNKERCTSKYAAPFSLSKE
B2 gave a Km [5] of 2000 µM, a kcat [5] of 1.83 s⁻¹ and a kcat/Km [6] of 1.12 M⁻¹ s⁻¹. The kcat/Km [7] was 900 M⁻¹ s⁻¹.

B3: Alpha-1,2-mannosidase, putative (BT_4073) (Bacteroides thetaiotaomicron), Q8A0E8 (protein)
chain: MYKASANILIACSFLWLTACSSAGVVTEDLIPTDYVNPFIGASTSVGAAGVYHGLGKTFPGATTPYGMVQVSPNTITGGDNSSGYSDEHKTIEGFAFTQMSGVGWFGDLGNFLVMPTTGELQKIAGKEDGSIKGYRSSYDKATETAKAGYYSVELTDYKIKVESSATPHCGILQFTFPSNEQSRIQIDLARRVGGTSTSQYVKVLDDYTIQGWMKCTPDGGGWGNGEGNSDYTVYYYAQFSKPLSNYGFWSADIPDEWVRKRDEVVSIPYLTRISQAPVIKDKKELEGKHLGFFTEFPTKEGEQVEMKVGISFVDMEGAANNFKQEIASKNFAQVKQEASDLWNKELSRIRISGGTDDEKTVFYTSLYHTMIDPRIYTDVDGRYIGGDKKVHEQDGTFTKRTIFSGWDVFRSQFPLQAMINPRLVSDALNSLITMADQSRREYYERWELLNSYSGCMIGNPALSVLADAYMKGIRTYDVEKAYQYAVNTSAKFGNDSLGYTPEPLSISYTLEYAYADWCVAQLAKALGKEEDAKRFYEKGQAYRNMFDAEKGWFRPRNADGSWKAWPENALTEEWYGCIESNAYQQGWFVPHDVPGMVELMGGKEEVIANLTNLFDHTPSDMLWNDYYNHANEPVHFVPFLFNQLDVPWYTQKWTRYICKNAYANKVEGIVGNEDVGQMSAWYILAASGIHPSCPGNTRMEITSPVFDKVEFNLDSKYHQGKVFTIIAHNNNTNNLYIQKALLNGKEYNKCYLDFAEIAAGGTLELFMGDKPNTEWGVLSNI
In the case of B3, the Km [8] is reported as 1800 µM, the kcat [8] is reported as 0.0045 s⁻¹ and the Km [9] is reported as 270 µM. It also gave a kcat/Km [10] of 2.33 M⁻¹ s⁻¹.
